pIC50: −log10 of the molar value.
How the values were obtained:
[1] = molecular target: Folate receptor alpha (Homo sapiens) (UniProt P15328); assay: Displacement of [3H]-folic acid from human FRalpha expressed in Chinese hamster RT16 cells after 15 mins relative to folic acid; type: cell-based
Method in brief: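 Competitive binding to surface folate receptor on RT16 (FRα) or D4 (FRβ) CHO cells. Cells were acid-washed (pH 3.5) to strip bound folate, then incubated in HEPES-buffered saline pH 7.4 with 50 nM [3H]folic acid plus unlabeled ligand (0–1000 nM) for 15 min at 0 °C. Bound label was normalised to protein. Affinity is the inverse molar ratio for 50% displacement, with folic acid set to 1. Mean of 4–10 experiments ±SE.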

[2] = system: SK-OV-3; assay: Antitumor activity against human SKOV3 cells expressing RFC/PCFT/FRalpha xenografted in folate-replete diet fed NCR SCID mouse assessed as tumor growth inhibition at 16 mg/kg, iv administered every 4 days on day 3, 7, 11 measured on day 21 relative to control; type: functional
Method in brief: (§1)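 Ten-week-old female NCR SCID mice, fed a folate-deficient or standard folate-replete diet, were implanted subcutaneously and bilaterally with SKOV3 tumour fragments. Randomised at 5 mice/group. Dosed intravenously, 0.2 mL per injection, in 5% ethanol/1% Tween-80/0.5% NaHCO3 in water at pH 6.5, on days 3, 7 and 11. Tumours measured twice weekly and mice weighed daily. T/C taken on day 21; growth delay and log cell kill also reported.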

[3] = system: SK-OV-3; assay: Antitumor activity against human SKOV3 cells expressing RFC/PCFT/FRalpha xenografted in folate-deficient diet fed NCR SCID mouse assessed as tumor growth inhibition at 16 mg/kg, iv administered every 4 days on day 3, 7, 11 measured on day 21 relative to control; type: functional; method in brief: as §1
[4] = system: IGROV-1; assay: Antiproliferative activity against human IGROV1 cells after 96 hrs by CellTiter-Blue assay; type: functional, cell-based; details: IGROV-1, 96 h
Method in brief: (§2)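 IGROV1 and SKOV3 cells plated at ~2500–5000 cells/well in folate-free RPMI 1640 with 10% dialyzed FBS, antibiotics and 2 nM LCV, over a range of drug concentrations, ±200 nM folic acid in parallel. Incubated up to 96 h. Viability read by Cell Titer Blue fluorescence (ex 560/em 590 nm).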

[5] = system: SK-OV-3; assay: Antiproliferative activity against human SKOV3 cells after 96 hrs by CellTiter-Blue assay in presence of 200 nM folic acid; type: functional, cell-based; details: SK-OV-3, 96 h; method in brief: as §2
[6] = system: SK-OV-3; assay: Antiproliferative activity against human SKOV3 cells after 96 hrs by CellTiter-Blue assay; type: functional, cell-based; details: SK-OV-3, 96 h; method in brief: as §2
[7] = system: SK-OV-3; assay: Antitumor activity against human SKOV3 cells expressing RFC/PCFT/FRalpha xenografted in folate-deficient diet fed NCR SCID mouse assessed as log10 of gross cell killing at 16 mg/kg, iv administered every 4 days on day 3, 7, 11 measured twice per week; type: functional; method in brief: as §1
[8] = molecular target: T1, Trifunctional purine biosynthetic protein adenosine-3 (Homo sapiens, UniProt P22102); assay: Inhibition of GARFTase in human KB cells expressing FRalpha/PCFT/RFC assessed as incorporation of [14C(U)]-glycine into [14C]-formyl GAR preincubated for 1 hr followed by azaserine, L-glutamine, 14C(U)]-glycine addition measured after 16 hrs; type: cell-based
T1 sequence (P22102 whole entry): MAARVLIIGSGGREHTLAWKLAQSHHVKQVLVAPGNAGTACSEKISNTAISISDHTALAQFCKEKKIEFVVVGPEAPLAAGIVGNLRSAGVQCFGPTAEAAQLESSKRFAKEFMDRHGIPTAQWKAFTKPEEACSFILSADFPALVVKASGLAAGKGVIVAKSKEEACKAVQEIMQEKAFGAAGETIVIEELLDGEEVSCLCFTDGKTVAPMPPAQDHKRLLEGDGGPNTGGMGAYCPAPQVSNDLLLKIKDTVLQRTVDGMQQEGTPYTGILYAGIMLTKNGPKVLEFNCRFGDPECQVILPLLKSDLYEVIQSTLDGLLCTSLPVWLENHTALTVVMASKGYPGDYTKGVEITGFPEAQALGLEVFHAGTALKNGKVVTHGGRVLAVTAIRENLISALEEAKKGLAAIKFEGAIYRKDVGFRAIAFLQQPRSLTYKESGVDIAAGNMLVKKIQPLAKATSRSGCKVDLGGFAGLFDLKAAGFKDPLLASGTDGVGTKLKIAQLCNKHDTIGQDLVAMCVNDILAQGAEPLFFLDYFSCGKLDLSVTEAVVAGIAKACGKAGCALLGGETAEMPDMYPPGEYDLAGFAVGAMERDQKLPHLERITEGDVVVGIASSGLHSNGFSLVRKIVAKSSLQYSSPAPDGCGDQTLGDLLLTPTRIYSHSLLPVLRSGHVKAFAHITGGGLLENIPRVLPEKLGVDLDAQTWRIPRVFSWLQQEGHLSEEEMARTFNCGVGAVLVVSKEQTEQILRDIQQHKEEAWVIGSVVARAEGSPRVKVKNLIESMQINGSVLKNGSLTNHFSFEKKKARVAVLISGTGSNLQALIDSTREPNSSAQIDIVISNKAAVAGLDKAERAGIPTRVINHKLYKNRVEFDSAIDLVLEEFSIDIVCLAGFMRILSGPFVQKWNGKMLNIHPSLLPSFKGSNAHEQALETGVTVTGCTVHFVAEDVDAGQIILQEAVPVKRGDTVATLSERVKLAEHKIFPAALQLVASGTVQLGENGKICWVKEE
Method in brief: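 In situ assay in KB cells. Cells were exposed to a range of drug concentrations with [14C]glycine for 16 h under proliferation-assay conditions, with azaserine present. Radiolabelled metabolites were extracted and separated on anion exchange columns, and [14C]formyl GAR quantified. Mean ±SE of three experiments.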

[9] = system: PC43-10; assay: Selectivity ratio of IC50 for human RFC expressed in Chinese hamster PC43-10 cells assessed as cell growth inhibition to IC50 for human PCFT expressed in Chinese hamster R2/PCFT4 cells assessed as cell growth inhibition; type: cell-based

Sequence of Folate receptor alpha (Homo sapiens) (P15328 25-234 limits assumed): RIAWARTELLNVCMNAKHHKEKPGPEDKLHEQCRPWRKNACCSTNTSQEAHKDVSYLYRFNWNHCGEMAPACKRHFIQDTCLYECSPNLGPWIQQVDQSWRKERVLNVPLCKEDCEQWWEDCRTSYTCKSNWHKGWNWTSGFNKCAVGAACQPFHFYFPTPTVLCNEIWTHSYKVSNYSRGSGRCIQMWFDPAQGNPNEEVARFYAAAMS

Structure (SMILES): Nc1nc2[nH]c(CCCc3cc(C(=O)N[C@@H](CCC(=O)O)C(=O)O)cs3)cc2c(=O)[nH]1
- Activity [1]: 60%
- T/C [2]: 69%
- T/C [3]: 15%
- pIC50 [4]: 9.11
- pIC50 [5]: 7.12
- pIC50 [6]: 7.81
- LCK [7]: 1.9
- pIC50 [8]: 8.59
- Ratio IC50 [9]: 29
